In ChEMBL document CHEMBL1125559, “Analogues of platelet activating factor. 7. Bis-aryl amide and bis-aryl urea receptor antagonists of PAF” (J Med Chem, 1992):

Experiments:
[1] = test system: Mus musculus; assay: Compound was evaluated for PAF-induced lethality in mouse (intraperitoneally at a dose of 1.0 mg/kg in saline 0.5 hr before lethal intravenous PAF challenge 75-150 mg/kg); format: ADME, organism-based; design: dose 1 mg/kg, route intraperitoneal; details: in vivo
Summary of the method: (§1)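 Female Swiss-Webster mice (20-25 g) received test compound ip in saline (10 mL/Kg); controls got saline alone. The PAF dose was chosen daily from small pilot groups. Survival was scored at 1.5 h and recorded as dead/total.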

[2] = test system: Mus musculus; assay: Compound was evaluated for PAF-induced lethality in mouse (intraperitoneally at a dose of 1.0 mg/kg in saline 0.5 hr before lethal intravenous PAF challenge 75-150 mg/kg); 4/12; format: ADME, organism-based; design: dose 1 mg/kg; details: in vivo; summary of the method: as §1
[3] = species on record: Oryctolagus cuniculus; assay: Concentration required to inhibit PAF (5*10e-8 M) induced platelet aggregation in rabbit platelet rich plasma(PRP) by 50%; format: functional, organism-based
Summary of the method: (§2)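 Rabbit PRP came from blood spun at 800 rpm for 15 min at room temperature, with platelet counts of 350 000–550 000/µL. PRP was equilibrated 1–2 min at 37 °C in an aggregometer. It was preincubated 5 min with test compound (final 10^-8 to 10^-5 M; methanol stock diluted in saline) or saline, then challenged with L-C16-PAF. IC50 was taken from concentration–response curves of aggregation magnitude and averaged over separate determinations.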

[4] = test system: Mus musculus; assay: Compound was evaluated for PAF-induced lethality in mouse (intraperitoneally at a dose of 1.0 mg/kg in saline 0.5 hr before lethal intravenous PAF challenge 75-150 mg/kg); 10/17; format: ADME, organism-based; design: dose 1 mg/kg; details: in vivo; summary of the method: as §1
[5] = species on record: Oryctolagus cuniculus; assay: Concentration required to inhibit PAF (5*10e-8 M) induced platelet aggregation in rabbit platelet rich plasma(PRP) by 50% at 10 uM; NI= No inhibition; format: functional, organism-based
[6] = test system: Mus musculus; assay: Compound was evaluated for PAF-induced lethality in mouse (intraperitoneally at a dose of 1.0 mg/kg in saline 0.5 hr before lethal intravenous PAF challenge 75-150 mg/kg); 12/12; format: ADME, organism-based; design: dose 1 mg/kg; details: in vivo; summary of the method: as §1
[7] = species on record: Oryctolagus cuniculus; assay: Concentration required to inhibit PAF (5*10e-8 M) induced platelet aggregation in rabbit platelet rich plasma(PRP) by 50% at 10 uM; format: functional
[8] = test system: Mus musculus; assay: Compound was evaluated for PAF-induced lethality in mouse (intraperitoneally at a dose of 1.0 mg/kg in saline 0.5 hr before lethal intravenous PAF challenge 75-150 mg/kg); 2/10; format: ADME, organism-based; design: dose 1 mg/kg; details: in vivo; summary of the method: as §1
[9] = species on record: Oryctolagus cuniculus; assay: Concentration required to inhibit PAF (5*10e-7 M) induced platelet aggregation in rabbit platelet rich plasma(PRP) by 50%; format: functional, organism-based; summary of the method: as §2
[10] = test system: Mus musculus; assay: Compound was evaluated number of mouse dead out of total (intraperitoneally at a dose of 1.0 mg/kg in saline 0.5 hr before lethal intravenous PAF challenge 75-150 mg/kg)''; 6/12; format: ADME, organism-based; design: dose 1 mg/kg, route intravenous; details: in vivo; summary of the method: as §1
[11] = test system: Mus musculus; assay: Compound was evaluated for PAF-induced lethality in mouse (intraperitoneally at a dose of 1.0 mg/kg in saline 0.5 h before lethal intravenous PAF challenge 75-150 mg/kg); 12/14; format: ADME, organism-based; design: dose 1 mg/kg; details: in vivo; summary of the method: as §1
[12] = test system: Mus musculus; assay: Compound was evaluated for PAF-induced lethality in mouse (intraperitoneally at a dose of 1.0 mg/kg in saline 0.5 hr before lethal intravenous PAF challenge 75-150 mg/kg); 9/23; format: ADME, organism-based; design: dose 1 mg/kg, route intravenous; details: in vivo; summary of the method: as §1
[13] = test system: Mus musculus; assay: Compound was evaluated for PAF-induced lethality in mouse (intraperitoneally at a dose of 1.0 mg/kg in saline 0.5 hr before lethal intravenous PAF challenge 75-150 mg/kg); 5/12; format: ADME, organism-based; design: dose 1 mg/kg, route intravenous; details: in vivo; summary of the method: as §1
[14] = test system: Mus musculus; assay: Compound was evaluated for PAF-induced lethality in mouse (intraperitoneally at a dose of 1.0 mg/kg in saline 0.5 hr before lethal intravenous PAF challenge 75-150 mg/kg); 8/12; format: ADME, organism-based; design: dose 1 mg/kg, route intravenous; details: in vivo; summary of the method: as §1
[15] = test system: Mus musculus; assay: Compound was evaluated for PAF-induced lethality in mouse (intraperitoneally at a dose of 1.0 mg/kg in saline 0.5 hr before lethal intravenous PAF challenge 75-150 mg/kg); 11/15; format: ADME, organism-based; design: dose 1 mg/kg; details: in vivo; summary of the method: as §1

CCCCCCCCCCCCCCOc1cccc(OP(=O)([O-])Oc2cccc(C[n+]3csc(C)c3)c2)c1C(=O)OC
Lethality [1]: 15%

CCCCCCCCCCCCCCOc1cc(CN(C(C)=O)c2cccc(C[n+]3csc(C)c3)c2)ccc1OC.[Br-]
Lethality [1]: 27%
Dead/total [2]: 4
IC50 [3]: 0.37 µM

CCCCCOc1c(OC)cc(CN(C(C)=O)c2cccc(C[n+]3csc(C)c3)c2)cc1OC
IC50 [3]: 2.3 µM

COc1cc([C@H]2CC[C@H](c3cc(OC)c(OC)c(OC)c3)O2)cc(OC)c1OC
IC50 [3]: 1.6 µM

CCCCCCCCCCCCCCOc1ccc(CN(C(C)=O)c2cccc(C[n+]3csc(C)c3)c2)cc1Cl.[Br-]
Lethality [1]: 59%
Dead/total [4]: 10
IC50 [3]: 0.13 µM

CCCCCCCCCCCCCCOc1ccc(CC(=O)Nc2ccccc2C[n+]2csc(C)c2)cc1.[Br-]
IC50 [5]: Not Active

CCCCCCCCCCCCCCOc1ccc(CNC(=O)c2cccc(C[n+]3csc(C)c3)c2)cc1OC
IC50 [3]: 0.96 µM

CCCCCCCCCCCCCCOc1cccc(CC(=O)Nc2cccc(C[n+]3csc(C)c3)c2)c1.[Br-]
Lethality [1]: 100%
Dead/total [6]: 12
IC50 [3]: 0.55 µM

CCCCCCCCCCCCCCOc1cc(CNC(=O)c2cccc(C[n+]3csc(C)c3)c2)cc(OC)c1.[Br-]
Inhibition [7]: 43%

CCCCCCCCCCCCCCOc1c(C)cccc1CN(C(C)=O)c1cccc(C[n+]2csc(C)c2)c1.[Br-]
Lethality [1]: 20%
Dead/total [8]: 2
IC50 [3]: 3.2 µM

CCCCCCCCCCCCCCOc1ccc(CCN(C(C)=O)c2cccc(C[n+]3csc(C)c3)c2)cc1
IC50 [9]: 4.3 µM

CCCCCCCCCCCCCCOc1ccc(CC(=O)Nc2cccc(C[n+]3csc(C)c3)c2)cc1.[Br-]
Lethality [1]: 50%
Dead/total [10]: 6
IC50 [3]: 0.31 µM

CCCCCCCCCCCCCCOc1c(C)cc(CN(C(C)=O)c2cccc(C[n+]3csc(C)c3)c2)cc1C
IC50 [3]: 0.71 µM

CCCCCCCCCCCCCCOc1c(C)cc(CNC(=O)c2cccc(C[n+]3csc(C)c3)c2)cc1C
IC50 [3]: 3.1 µM

CCCCCCCCCCCCCCOc1cc(CN(C(C)=O)c2cccc(C[n+]3csc(C)c3)c2)ccc1C.[Br-]
Lethality [1]: 86%
Dead/total [11]: 12
IC50 [3]: 6.7 µM

CCCCCCCCCCCCCCOc1ccc(C)cc1CN(C(C)=O)c1cccc(C[n+]2csc(C)c2)c1.[Br-]
Lethality [1]: 39%
Dead/total [12]: 9
IC50 [3]: 1.5 µM

CCCCCCCCCCCCCCOc1cccc(C(=O)Nc2cccc(C[n+]3csc(C)c3)c2)c1
IC50 [3]: 4.2 µM

CCCCCCCCCCCCCCOc1ccc(CCC(=O)Nc2cccc(C[n+]3csc(C)c3)c2)cc1.[Br-]
Lethality [1]: 50%
Dead/total [13]: 5
IC50 [3]: 7.3 µM

Cc1nnc2n1-c1sc(CCC(=O)N3CCOCC3)cc1C(c1ccccc1Cl)=NC2 [APAFANT]
IC50 [3]: 0.34 µM

CCCCCCCCCCCCCCOc1c(OC)cc(CN(C(C)=O)c2cccc(C[n+]3csc(C)c3)c2)cc1OC
IC50 [3]: 0.57 µM

CCCCCCCCCCCCCCOc1ccc(N(Cc2cccc(C[n+]3csc(C)c3)c2)C(C)=O)cc1
IC50 [3]: 1 µM

CCCCCCCCCCCCCCOc1ccc(CC(=O)Nc2ccc(C[n+]3csc(C)c3)cc2)cc1.[Br-]
Lethality [1]: 80%
Dead/total [14]: 8
IC50 [3]: 0.6 µM

CCCCCCCCCCCCCCOc1cc(OC)ccc1CN(C(C)=O)c1cccc(C[n+]2csc(C)c2)c1.[Br-]
Lethality [1]: 73%
Dead/total [15]: 11
IC50 [3]: 1.4 µM
